Experimental data as given in ChEMBL document CHEMBL1158454, “Discovery of a potent and orally active hedgehog pathway antagonist (IPI-926)” (J Med Chem, 2009).
Calls of active or inactive are those of the source.

Columns and labels:
[1] = Inhibition of HedgeHog pathway in mouse C3H10T1/2 cells assessed as inhibition of 20-(S)-hydroxysterol/22-(S)-hydroxysterol-induced osteoblastic differentiation after 72 hrs by alkaline phosphatase assay; settings: C3H 10T1/2, 72 h
[2] = in vitro; settings: human
[3] = system: Mus musculus; assay: Antitumor activity against Ptc+/- Hic+/- mouse B837Tx cells allografted in NOD/SCID mouse assessed as median time to unmeasurable tumor volume at 25 mg/kg, po administered daily for 21 days; assay type: functional, organism-based; parameters: dose 25 mg/kg
[4] = Elimination half life in Sprague-Dawley rat at 1 mg/kg, iv; assay type: ADME, organism-based; parameters: dose 1 mg/kg, route intravenous; settings: in vivo, read-out: beta t1/2 (converted)
Summary of the method: (§1)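 Plasma sampled at 0.083-24 h (T_last 24 h), protein-precipitated with acetonitrile containing jervine internal standard, and quantified by LC/MS/MS. Parameters taken from the concentration-time profile.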

[5] = Plasma clearance in cynomolgus monkey at 1 mg/kg, iv; assay type: ADME, organism-based, Macaca fascicularis; parameters: dose 1 mg/kg, route intravenous
Summary of the method: as §1

[6] = Oral bioavailability in Sprague-Dawley rat at 5 mg/kg; assay type: ADME, organism-based; settings: in vivo
[7] = Elimination half life in CD1 mouse at 1 mg/kg, iv; assay type: ADME, organism-based; parameters: dose 1 mg/kg, route intravenous; settings: in vivo, read-out: beta t1/2 (converted)
Summary of the method: as §1

[8] = Toxicity in po dosed Ptc+/- Hic+/- mouse B837Tx cells allografted NOD/SCID mouse assessed as maximum tolerated dose after 5 days; assay type: organism-based; settings: in vivo
Summary of the method: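 Tumor-bearing immunocompromised mice received repeat oral dosing for 5 days. MTD was defined as the dose tolerated by all animals (N = 3).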

[9] = Elimination half life in cynomolgus monkey at 1 mg/kg, iv; assay type: ADME, organism-based, Macaca fascicularis; parameters: dose 1 mg/kg, route intravenous; settings: in vivo, read-out: beta t1/2 (converted)
Summary of the method: as §1

[10] = Elimination half life in Beagle dog at 1 mg/kg, iv; assay type: ADME, organism-based, Canis lupus familiaris; parameters: dose 1 mg/kg, route intravenous; settings: in vivo, read-out: beta t1/2 (converted)
Summary of the method: as §1

[11] = Plasma clearance in CD1 mouse at 1 mg/kg, iv; assay type: ADME, organism-based; parameters: dose 1 mg/kg, route intravenous
Summary of the method: as §1

[12] = system: Mus musculus; assay: Antitumor activity against Ptc+/- Hic+/- mouse B837Tx cells allografted in NOD/SCID mouse assessed as tumor-free interval on 21 days post treatment at 25 mg/kg, po administered daily for 21 days; assay type: functional, organism-based; parameters: dose 25 mg/kg
[13] = Oral bioavailability in cynomolgus monkey at 4 mg/kg; assay type: ADME, organism-based, Macaca fascicularis; settings: in vivo
[14] = system: Mus musculus; assay: Antitumor activity against Ptc+/- Hic+/- mouse B837Tx cells allografted in NOD/SCID mouse assessed as effect on recurrence rate on post treatment at 25 mg/kg, po administered daily for 21 days; assay type: functional, organism-based; parameters: dose 25 mg/kg
[15] = Oral bioavailability in Beagle dog at 4 mg/kg; assay type: ADME, organism-based, Canis lupus familiaris; settings: in vivo
[16] = Plasma clearance in Sprague-Dawley rat at 1 mg/kg, iv; assay type: ADME, organism-based; parameters: dose 1 mg/kg, route intravenous
Summary of the method: as §1

[17] = Plasma clearance in Beagle dog at 1 mg/kg, iv; assay type: ADME, organism-based, Canis lupus familiaris; parameters: dose 1 mg/kg, route intravenous
Summary of the method: as §1

[18] = Oral bioavailability in CD1 mouse at 5 mg/kg; assay type: ADME, organism-based; settings: in vivo
[19] = Volume of distribution in cynomolgus monkey at 1 mg/kg, iv; assay type: ADME, organism-based, Macaca fascicularis; parameters: dose 1 mg/kg, route intravenous; settings: in vivo
Summary of the method: as §1

[20] = Volume of distribution in Beagle dog at 1 mg/kg, iv; assay type: ADME, organism-based, Canis lupus familiaris; parameters: dose 1 mg/kg, route intravenous; settings: in vivo
Summary of the method: as §1

[21] = Volume of distribution in Sprague-Dawley rat at 1 mg/kg, iv; assay type: ADME, organism-based; parameters: dose 1 mg/kg, route intravenous; settings: in vivo
Summary of the method: as §1

[22] = Volume of distribution in CD1 mouse at 1 mg/kg, iv; assay type: ADME, organism-based; parameters: dose 1 mg/kg, route intravenous; settings: in vivo
Summary of the method: as §1

Structure (SMILES)	EC50 [1]	half-life at 0.5 µM ([2]; microsomes)	half-life at 0.5 µM ([2]; liver microsomes)	further results
CC1=C2C[C@H]3[C@@H](CC[C@@H]4C[C@@H](NS(C)(=O)=O)CC[C@@]43C)[C@@H]2CC[C@@]2(C1)O[C@@H]1C[C@H](C)CN[C@H]1[C@H]2C	90 nM	0.5 h		
CC1=C2C[C@H]3[C@@H](CC[C@@H]4C[C@@H](O)CC[C@@]43C)[C@@H]2CC[C@@]2(C1)O[C@@H]1C[C@H](C)CN[C@H]1[C@H]2C	23 nM		0.333 h	
CO/N=C1\CC[C@@]2(C)[C@H](CC[C@H]3[C@@H]4CC[C@@]5(CC(C)=C4C[C@@H]32)O[C@@H]2C[C@H](C)CN[C@H]2[C@H]5C)C1	160 nM		0.917 h	
CC(=O)N[C@H]1CC[C@@]2(C)[C@H](CC[C@H]3[C@@H]4CC[C@@]5(CC(C)=C4C[C@@H]32)O[C@@H]2C[C@H](C)CN[C@H]2[C@H]5C)C1	300 nM	1 h		
CC1=C2C[C@H]3[C@@H](CC[C@@H]4Cc5nc(C)sc5C[C@@]43C)[C@@H]2CC[C@@]2(C1)O[C@@H]1C[C@H](C)CN[C@H]1[C@H]2C	270 nM		1.67 h	
CO[C@H]1CC[C@@]2(C)[C@H](CC[C@H]3[C@@H]4CC[C@@]5(CC(C)=C4C[C@@H]32)O[C@@H]2C[C@H](C)CN[C@H]2[C@H]5C)C1	490 nM	> 3.33 h		
CC1=C2C[C@H]3[C@@H](CC[C@@H]4c5c[nH]nc5CC[C@@]43C)[C@@H]2CC[C@@]2(C1)O[C@@H]1C[C@H](C)CN[C@H]1[C@H]2C	220 nM	0.45 h		
CC1=C2C[C@H]3[C@@H](CC[C@@H]4CCCC[C@@]43C)[C@@H]2CC[C@@]2(C1)O[C@@H]1C[C@H](C)CN[C@H]1[C@H]2C	760 nM			
CC1=C2C[C@H]3[C@@H](CC[C@@H]4C/C(=N/O)CC[C@@]43C)[C@@H]2CC[C@@]2(C1)O[C@@H]1C[C@H](C)CN[C@H]1[C@H]2C	15 nM	0.75 h		
CC1=C2C[C@H]3[C@@H](CC[C@@H]4Cc5n[nH]c(C(F)(F)F)c5C[C@@]43C)[C@@H]2CC[C@@]2(C1)O[C@@H]1C[C@H](C)CN[C@H]1[C@H]2C	170 nM		3.33 h	
CC1=C2C[C@H]3[C@@H](CC[C@@H]4Cc5[nH][nH]c(=O)c5C[C@@]43C)[C@@H]2CC[C@@]2(C1)O[C@@H]1C[C@H](C)CN[C@H]1[C@H]2C	170 nM		1.67 h	
CC1=C2C[C@H]3[C@@H](CCC4=CC(=O)CC[C@@]43C)[C@@H]2CC[C@@]2(C1)O[C@@H]1C[C@H](C)CN[C@H]1[C@H]2C	300 nM	1.25 h		Activity [3]: inactive; half-life [4]: 1.7 h; clearance [5]: 103 mL/min/kg; bioavailability [6]: 13%; half-life [7]: 3.5 h; MTD at 120 h [8]: 25 mg/kg; half-life [9]: 2.4 h; half-life [10]: 2.2 h; clearance [11]: 60 mL/min/kg; Activity [12]: inactive; bioavailability [13]: 69%; Activity [14]: inactive; bioavailability [15]: 7%; clearance [16]: 207 mL/min/kg; clearance [17]: 78.3 mL/min/kg; bioavailability [18]: 79%; Vd [19]: 21.3 L/kg; Vd [20]: 13.9 L/kg; Vd [21]: 28 L/kg; Vd [22]: 18 L/kg
CC1=C2C[C@H]3[C@@H](CC[C@@H]4Cc5nn(S(C)(=O)=O)cc5C[C@@]43C)[C@@H]2CC[C@@]2(C1)O[C@@H]1C[C@H](C)CN[C@H]1[C@H]2C	140 nM		3 h	
CC1=C2C[C@H]3[C@@H](CC[C@@H]4Cc5nn(S(=O)(=O)c6ccc(C)cc6)cc5C[C@@]43C)[C@@H]2CC[C@@]2(C1)O[C@@H]1C[C@H](C)CN[C@H]1[C@H]2C	900 nM		1.08 h	
CC1=C2C[C@H]3[C@@H](CC[C@@H]4CN(C)C(=O)CC[C@@]43C)[C@@H]2CC[C@@]2(C1)O[C@@H]1C[C@H](C)CN[C@H]1[C@H]2C	40 nM	0.767 h		
CC1=C2C[C@H]3[C@@H](CC[C@@H]4C[C@@H](n5ccnn5)CC[C@@]43C)[C@@H]2CC[C@@]2(C1)O[C@@H]1C[C@H](C)CN[C@H]1[C@H]2C	130 nM		1.17 h	
CO[C@@H]1CC[C@@]2(C)[C@H](CC[C@H]3[C@@H]4CC[C@@]5(CC(C)=C4C[C@@H]32)O[C@@H]2C[C@H](C)CN[C@H]2[C@H]5C)C1	180 nM	0.333 h		
CC1=C2C[C@H]3[C@@H](CC[C@@H]4CC(=O)CC[C@@]43C)[C@@H]2CC[C@@]2(C1)O[C@@H]1C[C@H](C)CN[C@H]1[C@H]2C	13 nM	1.17 h		
CC1=C2C[C@H]3[C@@H](CC[C@@H]4C[C@H](O)CC[C@@]43C)[C@@H]2CC[C@@]2(C1)O[C@@H]1C[C@H](C)CN[C@H]1[C@H]2C	9 nM		0.667 h	
CC1=C2C[C@H]3[C@@H](CC[C@@H]4C[C@H](N)CC[C@@]43C)[C@@H]2CC[C@@]2(C1)O[C@@H]1C[C@H](C)CN[C@H]1[C@H]2C	> 1000 nM			
CC1=C2C[C@H]3[C@@H](CC[C@@H]4C[C@H](n5ccnn5)CC[C@@]43C)[C@@H]2CC[C@@]2(C1)O[C@@H]1C[C@H](C)CN[C@H]1[C@H]2C	24 nM		0.667 h	
CC1=C2C[C@H]3[C@@H](CC[C@@H]4Cc5nn(C)cc5C[C@@]43C)[C@@H]2CC[C@@]2(C1)O[C@@H]1C[C@H](C)CN[C@H]1[C@H]2C	54 nM		0.583 h	
CC(=O)N[C@@H]1CC[C@@]2(C)[C@H](CC[C@H]3[C@@H]4CC[C@@]5(CC(C)=C4C[C@@H]32)O[C@@H]2C[C@H](C)CN[C@H]2[C@H]5C)C1	17 nM	1.08 h		
CC1=C2C[C@H]3[C@@H](CC[C@H]4CC(=O)CC[C@@]43C)[C@@H]2CC[C@@]2(C1)O[C@@H]1C[C@H](C)CN[C@H]1[C@H]2C	400 nM	1.25 h		
CC1=C2C[C@H]3[C@@H](CC[C@@H]4Cc5nocc5C[C@@]43C)[C@@H]2CC[C@@]2(C1)O[C@@H]1C[C@H](C)CN[C@H]1[C@H]2C	62 nM	0.133 h		
CC1=C2C[C@H]3[C@@H](CC[C@@H]4C[C@@H](N)CC[C@@]43C)[C@@H]2CC[C@@]2(C1)O[C@@H]1C[C@H](C)CN[C@H]1[C@H]2C	> 1000 nM			
CC1=C2C[C@H]3[C@@H](CC[C@@H]4Cc5nonc5C[C@@]43C)[C@@H]2CC[C@@]2(C1)O[C@@H]1C[C@H](C)CN[C@H]1[C@H]2C	230 nM		0.133 h	
